In ChEMBL document CHEMBL3612055, “Design, synthesis and biological evaluation of 1,3-diphenyl-1H-pyrazole derivatives containing benzimidazole skeleton as potential anticancer and apoptosis inducing agents” (Eur J Med Chem, 2015):
Active and inactive are the calls of the source. No cut-off for these calls is given here.

Assays:
HaCaT = experiment: Cytotoxic activity against human HaCaT cells assessed as reduction in cell growth incubated for 48 hrs by MTT assay; assay type: cell-based
MCF7 [1] = experiment: Induction of apoptosis in human MCF7 cells assessed as reduction in Bcl2 mRNA expression at IC50 level incubated for 24 hrs by RT-PCR method; assay type: functional, cell-based
How it was run: (§1)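 Total RNA was Trizol-extracted and 1 µg reverse-transcribed with random primers. Real-time PCR ran 95 °C 3 min, then 40 cycles of 95 °C 1 s / 60 °C 20 s. Fold change came from comparative CT, normalised to β-actin. Reactions ran in triplicate, across three experiments.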

MCF7 [2] = experiment: Induction of cell cycle arrest in human MCF7 cells assessed as accumulation at G1 phase at IC50 level incubated for 24 hrs by propidium iodide staining based flow cytometry (reference value: 72.3%); assay type: functional
How it was run: (§2)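 Floating and adherent cells were fixed in 70% ethanol at 4 °C and rehydrated. They were stained 15 min with PI/Triton X-100/RNase A. 10000 events were acquired by flow cytometry. G0/G1, S and G2/M percentages were gated in FlowJo.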

MCF7 [3] = experiment: Reduction in mitochondrial membrane potential in human MCF7 cells at IC50 level incubated for 24 hrs by rhodamine 123 staining based fluorescence microscopy; assay type: functional
How it was run: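 Harvested cells were loaded with rhodamine 123 (5 µg/mL), washed and incubated 30 min at room temperature. They were analysed by flow cytometry and fluorescence microscopy, and fluorescence loss was quantified by spectrofluorometry vs untreated cells.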

MCF7 [4] = experiment: Induction of apoptosis in human MCF7 cells assessed as DNA fragmentation at IC50 level incubated for 24 hrs by ethidium bromide staining based agarose gel electrophoresis method; assay type: functional, cell-based
How it was run: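 Pellets were lysed in SDS/EDTA/Tris pH 8.0 buffer with RNase A (37 °C, 90 min), then proteinase K (50 °C, 1 h). DNA was precipitated with ammonium acetate/ethanol. It was run on 1.5% agarose in TBE and stained with ethidium bromide, against control cells.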

A549 = experiment: Anticancer activity against human A549 cells assessed as reduction in cell growth incubated for 48 hrs by MTT assay; assay type: functional, cell-based; details: A549, 48 h
MCF7 [5] = experiment: Anticancer activity against human MCF7 cells assessed as reduction in cell growth incubated for 48 hrs by MTT assay; assay type: functional, cell-based; details: MCF7, 48 h
MCF7 [6] = experiment: Increase in beta-catenin mRNA expression in human MCF7 cells at IC50 level incubated for 24 hrs by RT-PCR method; assay type: functional; how it was run: as §1
MCF7 [7] = experiment: Anticancer activity against human MCF7 cells assessed as reduction in cell viability at IC50 level incubated for 48 hrs; assay type: functional, cell-based
How it was run: (§3)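 MCF-7 cells were kept in DMEM/10% FBS and used at passages 4-8. […] Detachment, shrinkage and viable cell numbers were scored under phase contrast microscopy against untreated cells.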

MCF7 [8] = experiment: Induction of cell cycle arrest in human MCF7 cells assessed as reduction in accumulation at G2/M phase at IC50 level incubated for 24 hrs by propidium iodide staining based flow cytometry; assay type: functional; how it was run: as §2
MCF7 [9] = experiment: Induction of ROS generation in human MCF7 cells at IC50 level incubated for 24 hrs by carboxy-DCFDA staining based fluorescence microscopy; assay type: functional
How it was run: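 Carboxy-DCFDA (10 µM) was added for 30 min at room temperature in the dark. Cells were washed and resuspended at 5×10^4 cells/mL. Fluorescence was read by spectrofluorometry at ex 488 / em 525 nm, with fluorescence microscopy images also taken.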

MCF7 [10] = experiment: Induction of apoptosis in human MCF7 cells assessed as increase in Bax mRNA expression at IC50 level incubated for 24 hrs by RT-PCR method; assay type: functional, cell-based; how it was run: as §1
MCF7 [11] = experiment: Inhibition of colony formation in human MCF7 cells assessed as reduction in clonogenic survival at IC50 level incubated for 24 hrs followed medium replacement with fresh medium and further incubation for 14 days; assay type: functional
HeLa = experiment: Anticancer activity against human HeLa cells assessed as reduction in cell growth incubated for 48 hrs by MTT assay; assay type: functional, cell-based
MCF7 [12] = experiment: Induction of cell cycle arrest in human MCF7 cells assessed as reduction in accumulation at S phase at IC50 level incubated for 24 hrs by propidium iodide staining based flow cytometry; assay type: functional; how it was run: as §2
MCF7 [13] = experiment: Induction of cell morphology changes in human MCF7 cells assessed as cell shrinkage at IC50 level incubated for 48 hrs by phase contrast microscopy; assay type: functional, cell-based; how it was run: as §3
MCF7 [14] = experiment: Increase in cyclin B1 mRNA expression in human MCF7 cells at IC50 level incubated for 24 hrs by RT-PCR method; assay type: functional; how it was run: as §1
MCF7 [15] = experiment: Induction of cell morphology changes in human MCF7 cells assessed as cell detachment at IC50 level incubated for 48 hrs by phase contrast microscopy; assay type: functional, cell-based; how it was run: as §3
MCF7 [16] = experiment: Induction of apoptosis in human MCF7 cells assessed as increase in caspase-7 mRNA expression at IC50 level incubated for 24 hrs by RT-PCR method; assay type: functional, cell-based; how it was run: as §1
MCF7 [17] = experiment: Increase in E-cadherin mRNA expression in human MCF7 cells at IC50 level incubated for 24 hrs by RT-PCR method; assay type: functional; how it was run: as §1
MCF7 [18] = experiment: Effect on CDK1 cyclin D1 mRNA expression in human MCF7 cells at IC50 level incubated for 24 hrs by RT-PCR method; assay type: functional, cell-based; how it was run: as §1
MCF7 [19] = experiment: Induction of apoptosis in human MCF7 cells assessed as increase in caspase-3 mRNA expression at IC50 level incubated for 24 hrs by RT-PCR method; assay type: functional, cell-based; how it was run: as §1
MCF7 [20] = experiment: Reduction in cyclin D1 mRNA expression in human MCF7 cells at IC50 level incubated for 24 hrs by RT-PCR method; assay type: functional, cell-based; how it was run: as §1
MCF7 [21] = experiment: Inhibition of cell migration of human MCF7 cells at IC50 level incubated for 24 to 72 hrs by phase contrast microscopy based wound healing assay; assay type: functional
How it was run: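 Confluent MCF-7 monolayers (5×10^5 cells/well, 24 h) were scratched with a pipette tip and washed with PBS pH 7.4. Medium with IC50 concentrations was then added. Cells entering the wound were photographed by phase contrast at 0, 24, 48 and 72 h, in ≥3 random fields per well.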

MCF7 [22] = experiment: Induction of apoptosis in human MCF7 cells assessed as chromatin condensation at IC50 level incubated for 24 hrs by Hoechst […] staining based fluorescence microscopy; assay type: functional
How it was run: (§4)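 They were fixed in 4% paraformaldehyde and stained with Hoechst […] (5 µg/mL, 30 min, room temperature). Nuclei in random fields were imaged by fluorescence microscopy (ex 350 / em 460 nm). Apoptotic fraction is mean ± SD of three independent experiments; DMSO control.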

MCF7 [23] = experiment: Induction of apoptosis in human MCF7 cells assessed as nuclear fragmentation at IC50 level incubated for 24 hrs by Hoechst […] staining based fluorescence microscopy; assay type: functional; how it was run: as §4

Structure (SMILES)	IC50 (HaCaT) [µM]	Activity (MCF7 [1])	Activity (MCF7 [2]) [%]	inhibition (INH) (MCF7 [3]) [%]	Activity (MCF7 [4])	IC50 (A549) [nM]	IC50 (MCF7 [5]) [nM]	fold change (FC) (MCF7 [6])	Activity (MCF7 [7])	Activity (MCF7 [8])	fold change (FC) (MCF7 [9])	Activity (MCF7 [10])	inhibition (INH) (MCF7 [11]) [%]	IC50 (HeLa) [nM]	Activity (MCF7 [12])	Activity (MCF7 [13])	fold change (FC) (MCF7 [14])	Activity (MCF7 [15])	Activity (MCF7 [16])	fold change (FC) (MCF7 [17])	other results
Brc1ccc2[nH]c(-c3cn(-c4ccccc4)nc3-c3ccccc3)nc2c1	> 50	Active	85.2	62	Active	1810	830	1.4	Active	Active	2	Active	50	1760	Active	Active	1.1	Active	Active	2.2	Activity (MCF7 [18]): inactive; Activity (MCF7 [19]): Active; inhibition (MCF7 [20]): Active; inhibition (MCF7 [21]): Active
Fc1ccc(-c2nn(-c3ccccc3)cc2-c2nc3cc(F)ccc3[nH]2)cc1	> 50	Active	84.7	44	Active	1130	950	1.4	Active	Active	2	Active	50	1570	Active	Active	1.1	Active	Active	1.6	Activity (MCF7 [22]): 26%; Activity (MCF7 [18]): inactive; Activity (MCF7 [19]): Active; inhibition (MCF7 [20]): Active; Activity (MCF7 [23]): 26%; inhibition (MCF7 [21]): Active
Clc1ccc(-c2nn(-c3ccccc3)cc2-c2nc3cc(Cl)ccc3[nH]2)cc1	> 50	Active	81.3	44	Active	1340	1170	1.4	Active	Active	2	Active	50	1630	Active	Active	1.1	Active	Active	1.6	Activity (MCF7 [22]): 32%; Activity (MCF7 [18]): inactive; Activity (MCF7 [19]): Active; inhibition (MCF7 [20]): Active; Activity (MCF7 [23]): 32%; inhibition (MCF7 [21]): Active
